One assay deals with SK-OV-3. The assay can be described thus: Cytotoxicity against human SKOV3 cells by MTT assay. It counts as functional, cell-based.
A further assay concerns A549. The assay can be described thus: Cytotoxicity against human A549 cells by MTT assay. In kind it is functional, cell-based. For orientation: Tetrazolium dyes change colour on reduction, which living cells bring about.
The test system of a further assay is BGC-823. The assay can be described thus: Cytotoxicity against human BGC823 cells by MTT assay. In kind it is functional, cell-based.
Another assay relates to HepG2. The assay can be described thus: Cytotoxicity against human HepG2 cells by MTT assay. In kind it is functional, cell-based.
A further assay concerns HCT-8. The assay can be described thus: Cytotoxicity against human HCT8 cells by MTT assay. In kind it is functional, cell-based.
The nature of assay [1]: Antiinflammatory activity in BALB/c mouse splenocytes assessed as inhibition of LPS-induced TNFalpha production at 10 uM after 24 hrs. In kind it is functional. The following applies: Splenocyte. In outline: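 BALB/c mouse splenocyte suspensions were cultured in RPMI 1640 with 10% FBS. Compounds were dissolved in DMSO and given at 10 μM for 24 h, followed by LPS stimulation at 1 μg/mL. NK-007 at 100 nM served as positive control. TNF-α in culture supernatants was measured with cytometric bead array kits and reported as inhibitory rate.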

The test system of another assay is Amphibalanus amphitrite. The assay can be described thus: Antifouling activity against barnacle Balanus amphitrite Darwin. In kind it is functional, organism-based. In short, it runs like this: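 Barnacle nauplii were reared to cyprids at 26−28 °C and fed Chaetoceros gracilis, reaching the cyprid stage within four days. Fresh cyprids were used for testing, and the value is reported as IC50.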

≈ marks a conversion by molar mass, not a printed value.

In general, IC50 refers to the concentration at which inhibition is half-maximal. Higher therefore signals weaker potency. In general, inhibition refers to the share of the control response that was lost under treatment. The EC50 is the concentration at which the effect is half-maximal. High values mean weaker potency, low ones greater potency.

For `CC1=C[C@@]23CC(C)(C)C[C@@]2(O)[C@H](C)CC[C@@H]1O3`, the IC50 in the assay with SK-OV-3, in the assay with A549, in the assay on BGC-823, in the assay with HepG2 and with HCT-8 was greater than 10 µg/mL throughout.
`C/C1=C/C2=C(CC(C)(C)[C@@H]2O)[C@H](C)CC[C@@H]1O`: in assay [1], the inhibition at 10 µM amounted to 16%. Further, the IC50 in the assay with SK-OV-3, in the assay with A549, in the assay on BGC-823, in the assay on HepG2 and in the assay with HCT-8 was greater than 10 µg/mL in each case.
Turning to `C/C(=C/CC[C@H](C)O)CC1=CC(C)(C)CC1=O`, the IC50 in the assay on SK-OV-3, in the assay with A549, in the assay with BGC-823, with HepG2 and in the assay with HCT-8 was greater than 10 µg/mL each time.
Take `CC1=C[C@]2(O)CC(C)(C)C[C@]23O[C@@]1(O)CC[C@H]3C`: the IC50 with SK-OV-3, in the assay on A549, in the assay on BGC-823, with HepG2 and in the assay on HCT-8 was greater than 10 µg/mL throughout.
`C/C1=C/[C@]23O[C@]2(CC(C)(C)C3=O)[C@H](C)CC[C@@H]1O`: the half-inhibitory concentration (IC50) in the assay with SK-OV-3, in the assay on A549, in the assay with BGC-823, in the assay on HepG2 and in the assay with HCT-8 was greater than 10 µg/mL throughout.
As for `CC(=O)/C=C1/CC(C)(C)C[C@]12OC(=O)CC[C@H]2C`, the IC50 with SK-OV-3, in the assay with A549, in the assay with BGC-823, with HepG2 and in the assay on HCT-8 was greater than 10 µg/mL in each case.
Consider `CC(=O)C[C@@H]1CC(C)(C)C=C1[C@]1(C)CCC(=O)O1`, for which the 50% inhibitory concentration (IC50) with SK-OV-3, in the assay with A549, in the assay with BGC-823, with HepG2 and in the assay with HCT-8 was greater than 10 µg/mL throughout.
`CC(=O)CC/C=C(/C)C[C@H]1CC(C)(C)CC1=O` [(-)-SINULARONE A]: the IC50 in the assay with Amphibalanus amphitrite is 74 µM. For the same compound, in assay [1], the inhibition at 10 µM came to 23%.
Regarding `C[C@@H]1CC[C@]2(O)O[C@]13CC(C)(C)CC3=C[C@@]2(C)O`, the half-inhibitory concentration (IC50) with Amphibalanus amphitrite is 54 µM; in the assay on SK-OV-3 it was greater than 10 µg/mL; in the assay with A549, greater than 10 µg/mL; in the assay with BGC-823, greater than 10 µg/mL; with HepG2, greater than 10 µg/mL; with HCT-8, greater than 10 µg/mL. The inhibition at 10 µM in assay [1] was found to be 21%.
`C/C1=C/C2=C(CC(C)(C)C2=O)[C@H](C)CCC1=O`: the IC50 with SK-OV-3, with A549, in the assay with BGC-823, in the assay with HepG2 and in the assay with HCT-8 was greater than 10 µg/mL throughout.
For the compound `C[C@@H]1CCC(=O)[C@](C)(O)/C=C2/CC(C)(C)C[C@@H]21`, the half-inhibitory concentration (IC50) in the assay on Amphibalanus amphitrite was 9.7 µM; with SK-OV-3 it was greater than 10 µg/mL; in the assay with A549 it was greater than 10 µg/mL; in the assay on BGC-823, greater than 10 µg/mL; with HepG2, greater than 10 µg/mL; with HCT-8 it was greater than 10 µg/mL.
As to `CC1(C)CC2=C[C@@](C)(O)[C@@]3(O)CC[C@@](C)(O)[C@]2(C1)O3`, the IC50 with SK-OV-3, in the assay with A549, in the assay on BGC-823, in the assay with HepG2 and with HCT-8 was greater than 10 µg/mL in each case.
`CC(=O)CC/C=C(/C)C[C@@H]1CC(C)(C)CC1=O` returned a concentration for a half-maximal effect (EC50) in the assay with Amphibalanus amphitrite of 13.9 µg/mL (≈ 58.8 µM).
Regarding `CC1=CC2=CC(C)(C)C[C@@]23O[C@]1(O)CC[C@H]3C`, the IC50 in the assay with SK-OV-3, with A549, with BGC-823, in the assay with HepG2 and in the assay with HCT-8 was greater than 10 µg/mL in each case.
Take `C/C1=C/C2=CC(C)(C)C[C@@]2(OO)[C@H](C)CC[C@@H]1O`: the IC50 with SK-OV-3, with A549, in the assay on BGC-823, in the assay on HepG2 and in the assay on HCT-8 was greater than 10 µg/mL each time.
Take `C[C@@H]1CC[C@]2(O)O[C@]13CC(C)(C)[C@H](O)C3=C[C@@]2(C)O`: the half-inhibitory concentration (IC50) in the assay with SK-OV-3, in the assay with A549, in the assay on BGC-823, in the assay on HepG2 and with HCT-8 was greater than 10 µg/mL in each case.
Consider `C/C1=C/C2=CC(C)(C)C[C@]2(OO)[C@H](C)CC[C@@H]1O`, for which the IC50 in the assay on SK-OV-3, with A549, in the assay on BGC-823, in the assay on HepG2 and in the assay with HCT-8 was greater than 10 µg/mL each time.
As for `CC(=O)CC/C=C(/C)CC1=CC(C)(C)CC1=O`, the IC50 in the assay with SK-OV-3, in the assay on A549, in the assay on BGC-823, in the assay with HepG2 and in the assay with HCT-8 was greater than 10 µg/mL each time.
In the case of `C/C1=C/C2=C(CC(C)(C)[C@H]2O)[C@H](C)CC[C@@H]1O`, the IC50 in the assay on SK-OV-3, with A549, in the assay on BGC-823, in the assay with HepG2 and in the assay on HCT-8 was greater than 10 µg/mL in each case.
Take `C/C1=C/C2=C(CC(C)(C)C2=O)[C@H](C)CC[C@@H]1O`: the IC50 in the assay on SK-OV-3, in the assay with A549, in the assay with BGC-823, with HepG2 and with HCT-8 was greater than 10 µg/mL throughout.

Source of the values: ChEMBL document CHEMBL2417487, “Asteriscane-type sesquiterpenoids from the soft coral Sinularia capillosa” (J Nat Prod, 2013).
